Measured values as given in article PMC10073337 (Biochemistry, 2023).
Marks after values point to notes of the source that are not given here.

Assays:
[1] = target: T1, HsIYD reconstituted with FMN analogues (Homo sapiens, UniProt Q6PHW0); type: biochemical; settings: I-Tyr as substrate, HsIYD reconstituted with the cofactor, pH 7.4
T1 sequence (Q6PHW0 with tags, fused parts or gaps): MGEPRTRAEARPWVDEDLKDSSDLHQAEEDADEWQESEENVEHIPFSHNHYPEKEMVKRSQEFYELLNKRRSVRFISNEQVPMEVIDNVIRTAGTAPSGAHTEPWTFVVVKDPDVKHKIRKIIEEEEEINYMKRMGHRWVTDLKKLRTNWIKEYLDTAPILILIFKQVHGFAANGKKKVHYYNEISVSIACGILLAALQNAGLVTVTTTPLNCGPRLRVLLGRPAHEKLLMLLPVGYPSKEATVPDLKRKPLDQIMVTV
In short: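 FMN was stripped from column-bound SUMO–HsIYD with 0.6 to 1.5 M guanidinium HCl, then the gradient was reversed. The protein was loaded with 200 μM flavin analogue for 4 h at 4 °C and washed. It was eluted with 250 mM imidazole, the tag was cleaved, and size exclusion followed. Turnover used 70–80 nM enzyme, 100 mM potassium phosphate pH 7.4, 0.5% dithionite and 25 °C, with HPLC product detection.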

[2] = free in neutral aqueous solution at 25 °C; cited from earlier work
[3] = cited from earlier work
HsIYD containing FMNox = target: T2, HsIYD containing FMNox (Homo sapiens, UniProt Q6PHW0); experiment: Binding affinity to HsIYD containing oxidized FMN
T2 sequence (Q6PHW0 with tags, fused parts or gaps): T1 sequence (Q6PHW0 with tags, fused parts or gaps)
In short: (§1)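 HsIYD (residues 2–31 removed) was expressed as a SUMO fusion and purified by Ni2+ affinity and size exclusion. HhIYD carried a C-terminal His6 tag and was purified by Ni2+ affinity. Ligand was titrated into 3 μM enzyme in 110 mM potassium phosphate pH 7.4, stirred, at 25 °C. Flavin fluorescence (ex 450, em 516 nm) was read 2 min after each addition. Kd was fitted from fractional remaining fluorescence versus total enzyme and ligand.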

HhIYD containing FMNox = target: T3, HhIYD containing FMNox (Haliscomenobacter hydrossis, UniProt F4KU78); experiment: Binding affinity to HhIYD containing oxidized FMN
T3 sequence (F4KU78 1-222): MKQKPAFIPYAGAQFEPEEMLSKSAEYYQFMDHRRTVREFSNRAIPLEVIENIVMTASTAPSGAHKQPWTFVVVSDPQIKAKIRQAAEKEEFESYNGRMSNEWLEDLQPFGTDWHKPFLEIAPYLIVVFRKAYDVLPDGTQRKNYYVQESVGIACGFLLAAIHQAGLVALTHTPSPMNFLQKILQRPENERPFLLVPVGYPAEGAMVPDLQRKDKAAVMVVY
In short: as §1

[4] = Estimated phenol pKa and phenolate fraction of substrates; type: physicochemical; settings: assay conditions of pH 7.4, based on estimated pKa
[5] = target: T4, IYD from Haliscomenobacter hydrossis (HhIYD) (Haliscomenobacter hydrossis, UniProt F4KU78); experiment: Catalytic deiodination; type: biochemical; settings: I-Tyr turnover, pL 7.4, 100 mM potassium phosphate
T4 sequence (F4KU78 1-222): T3 sequence (F4KU78 1-222)

[6] = target: T5, Iodotyrosine deiodinase (Human, HsIYD) (Homo sapiens, UniProt Q6PHW0); experiment: Catalytic deiodination; type: biochemical; settings: 100 mM potassium phosphate pH 7.4, 0.5% sodium dithionite
T5 sequence (Q6PHW0 with tags, fused parts or gaps): T1 sequence (Q6PHW0 with tags, fused parts or gaps)

HhIYD = target: T6, HhIYD (Haliscomenobacter hydrossis, UniProt F4KU78); experiment: Competitive inhibition of I-Tyr dehalogenation by HhIYD; type: biochemical
T6 sequence (F4KU78 1-222): T3 sequence (F4KU78 1-222)
In short: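 His6-tagged HhIYD (70–80 nM final) was incubated with I-Tyr in 111 mM potassium phosphate pH 7.4 at 25 °C. Dithionite (5% in 5% sodium bicarbonate) was added at one-tenth volume as reductant. Deiodinated product was quantified by reverse-phase C18 HPLC. The test compound was included as a competitive inhibitor, giving Ki against the reduced enzyme.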

| Structure (SMILES) | kcat [1] [s^−1 × 10^−2] | redox potential [2] | Kd (HsIYD containing FMNox) [µM] | Kd (HhIYD containing FMNox) [µM] | further results |
| --- | --- | --- | --- | --- | --- |
| Cc1cc2c(cc1Cl)nc1c(=O)[nH]c(=O)nc-1n2C[C@H](O)[C@H](O)[C@H](O)COP(=O)(O)O [7-Cl-FMN] | 3.3 ± 0.2 | −128^d mV |  |  |  |
| COc1cc2c(cc1C)nc1c(=O)[nH]c(=O)nc-1n2C[C@H](O)[C@H](O)[C@H](O)COP(=O)(O)O [8-MeO-FMN, 8-methoxy-desmethylFMN] | 9.0 ± 0.3 | −260^c mV |  |  |  |
| Cc1cc2nc3c(=O)[nH]c(=O)nc-3n(C[C@H](O)[C@H](O)[C@H](O)COP(=O)(O)O)c2cc1C [FMN, Flavin Mononucleotide] | 5.2 ± 0.2 | −205^d mV |  |  |  |
| N[C@@H](Cc1cc(I)c(O)c(I)c1)C(=O)O [I2-Tyr, diiodotyrosine] |  |  |  |  | pKa of the α-ammonium group [3]: 7.8 |
| N#Cc1cc(C[C@H](N)C(=O)O)cc(I)c1O [I-CN-Tyr, 3-cyano-5-iodotyrosine] |  |  | 7 ± 0.03 | 7.3 ± 0.4 | fraction existing in phenolate form [4]: 98% |
| N[C@@H](Cc1cc(F)c(O)c(I)c1)C(=O)O [I-F-Tyr, 3-fluoro-5-iodotyrosine] |  |  | 0.9 ± 0.1 | 6.9 ± 0.3 |  |
| Cc1cc(C[C@H](N)C(=O)O)cc(I)c1O [I-Me-Tyr, 3-Iodo-5-methyltyrosine] |  |  | 2.6 ± 0.03 | 1.7 ± 0.1 | fraction existing in phenolate form [4]: 3.4% |
| COc1cc(C[C@H](N)C(=O)O)cc(I)c1O [I-MeO-Tyr, 3-iodo-5-methoxytyrosine] |  |  | 6.3 ± 0.3 | 4.3 ± 0.4 |  |
| N[C@@H](Cc1ccc(O)c(I)c1)C(=O)O [I-Tyr, iodotyrosine] |  |  |  |  | Km ([5]; D2O): 12 ± 4 µM; kcat ([5]; D2O): 0.41 ± 0.05 s⁻¹; Km ([5]; H2O, 9% glycerol): 13 ± 4 µM; kcat ([5]; H2O, 9% glycerol): 0.39 ± 0.05 s⁻¹; Km ([5]; H2O): 23 ± 4 µM; kcat ([5]; H2O): 0.64 ± 0.08 s⁻¹; Km [6]: 19 ± 3 µM; kcat [6]: 0.12 ± 0.008 s⁻¹ |
| N[C@@H](Cc1ccc(O)c(F)c1)C(=O)O [fluorotyrosine, 3-fluorotyrosine] |  |  |  |  | Ki (HhIYD): 10.7 ± 0.1 µM |
